Values after ≈ are worked out from the molar mass of the structure shown.
How the values were obtained:
[1] = test system: Mycobacterium tuberculosis; assay: Antituberculosis activity against INH resistant Mycobacterium tuberculosis H37Rv; assay type: functional
In short: (§1)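 Agar dilution on 7H11 plates with drug-susceptible and drug-resistant M. tuberculosis H37Rv strains grown in Middlebrook 7H9 broth. Frozen stocks (-80 °C) diluted to about 10⁶ CFU/mL and spotted with a multipoint inoculator onto drug-containing plates. Drugs dissolved in DMSO and serially diluted 2-fold in DMSO. Read-out: MIC.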

[2] = test system: Mycobacterium tuberculosis; assay: Antituberculosis activity against rifampicin resistant Mycobacterium tuberculosis H37Rv; assay type: functional; in short: as §1

## C[C@]1(COc2ccc(N3CCOCC3)cc2)Cn2cc([N+](=O)[O-])nc2O1
[1]
  MIC: 0.78 µg/mL (≈ 2.16 µM)
[2]
  MIC: 0.39 µg/mL (≈ 1.08 µM)

## COc1ccc(OC[C@@]2(C)Cn3cc([N+](=O)[O-])nc3O2)cc1
[1]
  MIC: 0.1 µg/mL (≈ 0.328 µM)
[2]
  MIC: 0.05 µg/mL (≈ 0.164 µM)

## C[C@]1(COc2ccc(N3CCC(Oc4ccc(C(F)(F)F)cc4)CC3)cc2)Cn2cc([N+](=O)[O-])nc2O1
[1]
  MIC: 0.012 µg/mL (≈ 0.0231 µM)
[2]
  MIC: 0.006 µg/mL (≈ 0.0116 µM)

## C[C@]1(COc2ccc(OC(F)(F)F)cc2)Cn2cc([N+](=O)[O-])nc2O1
[1]
  MIC: 0.39 µg/mL (≈ 1.09 µM)
[2]
  MIC: 0.2 µg/mL (≈ 0.557 µM)

## C[C@]1(COc2ccccc2)Cn2cc([N+](=O)[O-])nc2O1
[1]
  MIC: 0.05 µg/mL (≈ 0.182 µM)
[2]
  MIC: 0.05 µg/mL (≈ 0.182 µM)

## Cc1ccc(OC2CCN(c3ccc(OC[C@@]4(C)Cn5cc([N+](=O)[O-])nc5O4)cc3)CC2)cc1
[1]
  MIC: 0.39 µg/mL (≈ 0.84 µM)
[2]
  MIC: 0.39 µg/mL (≈ 0.84 µM)

## C[C@]1(COc2ccc(N3CCC(Oc4ccccc4)CC3)cc2)Cn2cc([N+](=O)[O-])nc2O1
[1]
  MIC: 0.39 µg/mL (≈ 0.866 µM)
[2]
  MIC: 0.2 µg/mL (≈ 0.444 µM)

## C[C@]1(COc2ccc(N3CC[S+]([O-])CC3)cc2)Cn2cc([N+](=O)[O-])nc2O1
[1]
  MIC: 6.25 µg/mL (≈ 15.9 µM)
[2]
  MIC: 6.25 µg/mL (≈ 15.9 µM)

## C[C@]1(COc2ccc(N3CCC(Oc4cccc(OC(F)(F)F)c4)CC3)cc2)Cn2cc([N+](=O)[O-])nc2O1
[1]
  MIC: 0.024 µg/mL (≈ 0.0449 µM)
[2]
  MIC: 0.024 µg/mL (≈ 0.0449 µM)

## C[C@]1(COc2ccc(N3CCC(Oc4ccc(Cl)cc4)CC3)cc2)Cn2cc([N+](=O)[O-])nc2O1
[1]
  MIC: 0.05 µg/mL (≈ 0.103 µM)
[2]
  MIC: 0.024 µg/mL (≈ 0.0495 µM)

## C[C@]1(COc2ccc(N3CCCCC3)cc2)Cn2cc([N+](=O)[O-])nc2O1
[1]
  MIC: 0.39 µg/mL (≈ 1.09 µM)
[2]
  MIC: 0.39 µg/mL (≈ 1.09 µM)

## COc1ccc(OC2CCN(c3ccc(OC[C@@]4(C)Cn5cc([N+](=O)[O-])nc5O4)cc3)CC2)cc1
[1]
  MIC: 0.39 µg/mL (≈ 0.812 µM)
[2]
  MIC: 0.2 µg/mL (≈ 0.416 µM)

## C[C@]1(COc2ccc(N3CCC(Oc4ccc(F)cc4)CC3)cc2)Cn2cc([N+](=O)[O-])nc2O1
[1]
  MIC: 0.39 µg/mL (≈ 0.832 µM)
[2]
  MIC: 0.2 µg/mL (≈ 0.427 µM)

## C[C@]1(COc2ccc(N3CCC(Oc4ccccc4OC(F)(F)F)CC3)cc2)Cn2cc([N+](=O)[O-])nc2O1
[1]
  MIC: 0.39 µg/mL (≈ 0.73 µM)
[2]
  MIC: 0.2 µg/mL (≈ 0.374 µM)

## C[C@]1(COc2ccc(C(F)(F)F)cc2)Cn2cc([N+](=O)[O-])nc2O1
[1]
  MIC: 0.2 µg/mL (≈ 0.583 µM)
[2]
  MIC: 0.1 µg/mL (≈ 0.291 µM)

## Cc1ccc(OC[C@@]2(C)Cn3cc([N+](=O)[O-])nc3O2)cc1
[1]
  MIC: 0.024 µg/mL (≈ 0.083 µM)
[2]
  MIC: 0.012 µg/mL (≈ 0.0415 µM)

## C[C@]1(COc2ccc(N3CCSCC3)cc2)Cn2cc([N+](=O)[O-])nc2O1
[1]
  MIC: 0.39 µg/mL (≈ 1.04 µM)
[2]
  MIC: 0.2 µg/mL (≈ 0.531 µM)

## C[C@]1(COc2ccc(Cl)cc2)Cn2cc([N+](=O)[O-])nc2O1
[1]
  MIC: 0.012 µg/mL (≈ 0.0387 µM)
[2]
  MIC: 0.006 µg/mL (≈ 0.0194 µM)

## C[C@]1(COc2ccc(N3CCC(Oc4ccc(OC(F)(F)F)cc4)CC3)cc2)Cn2cc([N+](=O)[O-])nc2O1 [DELAMANID]
[1]
  MIC: 0.006 µg/mL (≈ 0.0112 µM)
[2]
  MIC: 0.006 µg/mL (≈ 0.0112 µM)
